Values after ≈ are worked out from the molar mass of the structure shown. Active and inactive are the calls of the source. The calls are words filed in the database; no cut-off is given here. Non-standard residues stand in square brackets, D forms with d. Residues, ends and D or L forms follow the SMILES beside them. Cha = N[C@@H](CC1CCCCC1)C(=O)O; Dab = NCC[C@H](N)C(=O)O
Tests used:
Escherichia coli [1] = experiment: Antibacterial activity against Escherichia coli ATCC 25922 in presence of 100% serum after 12 hrs by broth microdilution method; type: functional; conditions: ATCC 25922, 12 h
How it was run: (§1)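 Serum stability: compound added to 100% human serum at final 64 μg/mL, held at 37 °C, sampled at 0, 6, 12 and 24 h. […] Residual activity compared with untreated control.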

Escherichia coli [2] = experiment: Antibacterial activity against carbapenem-resistant Escherichia coli clinical isolate expressing beta-lactamase KPC3, TEM1 after 18 to 20 hrs by broth microdilution method; type: functional
How it was run: (§2)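 Broth microdilution in tryptic soy broth: 2-fold dilutions mixed 1:1 with ~1.5 × 10^5 CFU/mL bacterial suspension in TSB, final 0.5–32 μg/mL, 37 °C for 18–20 h. MIC = lowest concentration with no visible growth. At least three independent experiments, one replicate each.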

Staphylococcus aureus [3] = experiment: Bactericidal activity against Staphylococcus aureus ATCC 29213; type: functional; conditions: read-out: MBC99.9
How it was run: (§3)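 MBC from MIC plates at end point: 50 μL from each well with no visible growth plated on tryptic soy agar and counted. MBC taken as lowest concentration giving ≥99.9% fall in viable count relative to initial inoculum. Three independent experiments, one replicate each.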

Staphylococcus aureus [4] = experiment: Antibacterial activity against methicillin-resistant Staphylococcus aureus ATCC 43300 after 18 to 20 hrs by broth microdilution method; type: functional; how it was run: as §2
Escherichia coli [5] = experiment: Antibacterial activity against carbapenem-resistant Escherichia coli clinical isolate expressing beta-lactamase NDM after 18 to 20 hrs by broth microdilution method; type: functional; how it was run: as §2
Pseudomonas aeruginosa [6] = experiment: Bactericidal activity against Pseudomonas aeruginosa ATCC 27853 at 16 to 32 ug/ml after 24 hrs by time-kill assay; type: functional
How it was run: (§4)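 Time-kill at 8, 16 and 32 μg/mL; survivors counted on tryptic soy agar at 0, 2, 4, 6 and 24 h. Three independent experiments, one replicate each.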

Klebsiella pneumoniae = experiment: Antibacterial activity against carbapenem-resistant Klebsiella pneumoniae clinical isolate expressing beta-lactamase KPC after 18 to 20 hrs by broth microdilution method; type: functional; how it was run: as §2
Enterococcus faecium [7] = experiment: Bactericidal activity against Enterococcus faecium ATCC 19434; type: functional; conditions: read-out: MBC99.9; how it was run: as §3
Acinetobacter baumannii = experiment: Bactericidal activity against Acinetobacter baumannii ATCC 19606; type: functional; conditions: ATCC 19606 = CIP 70.34 = JCM 6841, read-out: MBC99.9; how it was run: as §3
Pseudomonas aeruginosa [8] = experiment: Bactericidal activity against Pseudomonas aeruginosa ATCC 27853 at 8 ug/ml after 24 hrs by time-kill assay; type: functional; how it was run: as §4
Escherichia coli [9] = experiment: Antibacterial activity against Escherichia coli ATCC 25922 in presence of 100% serum after 24 hrs by broth microdilution method; type: functional; conditions: ATCC 25922, 24 h; how it was run: as §1
Staphylococcus aureus [10] = experiment: Induction of cytoplasmic membrane damage in Staphylococcus aureus ATCC 29213 assessed as intracellular potassium ion release at 32 to 64 ug/ml by PBFI probe-based fluorescence assay; type: functional, cell-based
How it was run: (§5)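 Mid-log cells washed and suspended in 5 mM HEPES pH 7.2 + 5 mM glucose. PBFI K+ probe added at final 2 μM, then compound at final 8–64 μg/mL; fluorescence read at ex 346/em 505 nm. Three independent experiments; change in fluorescence analysed by ANOVA with Tukey HSD.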

Staphylococcus aureus [11] = experiment: Antibacterial activity against Staphylococcus aureus ATCC 29213 after 18 to 20 hrs by broth microdilution method; type: functional
How it was run: (§6)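 Broth microdilution in tryptic soy broth: 2-fold dilutions mixed 1:1 with ~1.5 × 10^5 CFU/mL inoculum, final 0.5–32 μg/mL; 37 °C, 18–20 h. MIC taken as lowest concentration giving no visible growth. At least three independent experiments, one replicate each.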

Pseudomonas aeruginosa [12] = experiment: Bactericidal activity against Pseudomonas aeruginosa ATCC 27853 at 16 ug/ml after 2 hrs by time-kill assay relative to control; type: functional; how it was run: as §4
Pseudomonas aeruginosa [13] = experiment: Induction of cytoplasmic membrane damage in Pseudomonas aeruginosa ATCC 27853 assessed as intracellular potassium ion release at 32 to 64 ug/ml by PBFI probe-based fluorescence assay; type: functional, cell-based; how it was run: as §5
Staphylococcus aureus [14] = experiment: Bactericidal activity against Staphylococcus aureus ATCC 29213 at 32 ug/ml after 4 hrs by time-kill assay relative to control; type: functional; how it was run: as §4
Escherichia coli [15] = experiment: Antibacterial activity against polymyxin-resistant Escherichia coli AR 0494 expressing mcr1 after 18 to 20 hrs by broth microdilution method; type: functional; how it was run: as §2
Enterobacter cloacae [16] = experiment: Antibacterial activity against carbapenem-resistant Enterobacter cloacae clinical isolate expressing beta-lactamase KPC-3, TEM1 after 18 to 20 hrs by broth microdilution method; type: functional; how it was run: as §2
Staphylococcus aureus [17] = experiment: Bactericidal activity against methicillin-resistant Staphylococcus aureus ATCC 43300; type: functional; conditions: read-out: MBC99.9
How it was run: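 MBC taken at the end of the MIC test: 50 μL from each well without visible growth plated on tryptic soy agar. MBC = lowest concentration giving ≥99.9% reduction in viable cells relative to the initial inoculum. Three independent experiments, one replicate each.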

Staphylococcus aureus [18] = experiment: Bactericidal activity against Staphylococcus aureus ATCC 29213 at 32 ug/ml after 60 mins in presence of LTA; type: functional
How it was run: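 S. aureus at ~10^6 CFU/mL mixed with S. aureus LTA (final 10, 25, 50 or 100 μg/mL), then compound at final 32 μg/mL. Incubated 37 °C, 200 rpm, 60 min; survivors counted on TSA. Four independent experiments, one replicate each.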

Pseudomonas aeruginosa [19] = experiment: Bactericidal activity against Pseudomonas aeruginosa ATCC 27853 at 16 ug/ml after 60 mins in presence of LPS; type: functional
How it was run: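 P. aeruginosa at ~10^6 CFU/mL in TSB with E. coli O111:B4 LPS (final 10, 25, 50 or 100 μg/mL), then compound at final 16 μg/mL. Incubated 37 °C, 200 rpm, 60 min; survivors counted on TSA. Three independent experiments, one replicate each.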

Enterococcus faecium [20] = experiment: Antibacterial activity against Enterococcus faecium ATCC 19434 after 18 to 20 hrs by broth microdilution method; type: functional; how it was run: as §6
Staphylococcus aureus [21] = experiment: Antibiofilm activity against methicillin-resistant Staphylococcus aureus LAC established catheter-associated biofilm model at 5 times MIC after 72 hrs relative to control; type: functional
Enterobacter cloacae [22] = experiment: Antibacterial activity against carbapenem-resistant Enterobacter cloacae clinical isolate expressing beta-lactamase NDM after 18 to 20 hrs by broth microdilution method; type: functional; how it was run: as §2
Pseudomonas aeruginosa [23] = experiment: Bactericidal activity against Pseudomonas aeruginosa ATCC 27853 at 32 ug/ml after 2 hrs by time-kill assay relative to control; type: functional; how it was run: as §4
Escherichia coli [24] = experiment: Antibacterial activity against Escherichia coli ATCC 25922 in presence of 100% serum measured immediately post compound addition in serum by broth microdilution method; type: functional; how it was run: as §1
Pseudomonas aeruginosa [25] = experiment: Induction of cytoplasmic membrane depolarization in Pseudomonas aeruginosa ATCC 27853 at >= 16 ug/ml by DiSC3(5) probe-based fluorescence assay; type: functional
Escherichia coli [26] = experiment: Antibacterial activity against polymyxin-resistant Escherichia coli UAMS-ECPR2 after 18 to 20 hrs by broth microdilution method; type: functional; how it was run: as §2
Pseudomonas aeruginosa [27] = experiment: Antibiofilm activity against Pseudomonas aeruginosa ATCC 27853 established catheter-associated biofilm model at 40 times MIC after 72 hrs relative to control; type: functional

Compound `CC(C)C[C@H](NC(=O)[C@@H](Cc1ccccc1)NC(=O)[C@H](CCN)NC(=O)[C@H](Cc1ccccc1)NC(=O)[C@H](CCN)NC(=O)[C@@H](N)CC1CCCCC1)C(=O)N[C@@H](CCN)C(=O)N[C@H](CC(C)C)C(=O)N[C@@H](Cc1ccccc1)C(=O)N[C@@H](CO)C(N)=O` (H-[Cha][Dab]F[Dab][dF]L[Dab][dL]FS-NH2) has an MIC (Escherichia coli [1]) of 4 to 8 µg/mL, an MIC (Escherichia coli [2]) of 0.5 to 1 µg/mL (≈ 0.408 to 0.816 µM) and an MBC (Staphylococcus aureus [3]) of 8 µg/mL (≈ 6.53 µM). The MIC (Staphylococcus aureus [4]) was 4 µg/mL (≈ 3.26 µM), the MIC (Escherichia coli [5]) was 0.5 µg/mL (≈ 0.408 µM) and the Activity (Pseudomonas aeruginosa [6]) was “Active”. The MIC (Klebsiella pneumoniae) was 1 to 2 µg/mL (≈ 0.816 to 1.63 µM), the MBC (Enterococcus faecium [7]) was 16 µg/mL (≈ 13.1 µM) and the MBC (Acinetobacter baumannii) was 4 to 8 µg/mL (≈ 3.26 to 6.53 µM). The Activity (Pseudomonas aeruginosa [8]) was “inactive”, the MIC (Escherichia coli [9]) was 8 µg/mL and the Activity (Staphylococcus aureus [10]) was “Active”. The MIC (Staphylococcus aureus [11]) was 2 to 4 µg/mL (≈ 1.63 to 3.26 µM), the Activity (Pseudomonas aeruginosa [12]) was 3.7 deltalog10CFU/ml and the Activity (Pseudomonas aeruginosa [13]) was “Active”. For the same compound, the Activity (Staphylococcus aureus [14]) was 5.4 deltalog10CFU/ml, the MIC (Escherichia coli [15]) was 0.5 µg/mL (≈ 0.408 µM) and the MIC (Enterobacter cloacae [16]) was 0.5 µg/mL (≈ 0.408 µM). The MBC (Staphylococcus aureus [17]) was 8 µg/mL (≈ 6.53 µM), the Activity (Staphylococcus aureus [18]) was “inactive” and the Activity (Pseudomonas aeruginosa [19]) was “inactive”. For the same compound, the MIC (Enterococcus faecium [20]) was 8 µg/mL (≈ 6.53 µM), the Activity (Staphylococcus aureus [21]) was 3 deltalog10CFU/ml and the MIC (Enterobacter cloacae [22]) was 0.5 µg/mL (≈ 0.408 µM). The Activity (Pseudomonas aeruginosa [23]) was 5.1 deltalog10CFU/ml, the MIC (Escherichia coli [24]) was 4 to 8 µg/mL and the Activity (Pseudomonas aeruginosa [25]) was “Active”. The MIC (Escherichia coli [26]) was less than 0.5 µg/mL and the Activity (Pseudomonas aeruginosa [27]) was 2.6 deltalog10CFU/ml.
